CHO-K1 Ca antag: M1 antagonist counterscreen hit in parental CHO-K1 cells. ATP-induced calcium, Fluo-8 fluorescence. inhibition, % at 3 µM. 360,000 tested, 0.6% active. AID 602250;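 active means inhibition above a per-plate cutoff, the plate's mean sample inhibition plus 3 SD, cut at about 24% in these data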;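 further: 0% = DMSO plus EC80 ATP and 100% = DMSO alone without ATP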
CHO parental Ca: ATP-evoked calcium signal inhibitors, parental CHO, primary screen, counter-screen for OX1R antagonist project, cell-based, fluorescence, Fluo-8 calcium dye; parental CHO-K1, ATP-induced calcium, Fluo-8 fluorescence; inhibition, % at 5.6 µM; 330,000 tested, 0.63% active; AID 463079, 2010;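 active means inhibition above that plate's mean sample inhibition plus 3 SD, cut at about 26% in these data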;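 further: 0% = ATP-challenged DMSO wells and 100% = DMSO wells without ATP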
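Test system: parental CHO cells; detection: calcium-sensitive Fluo-8 fluorescence; evaluation: percent inhibition of calcium signal; also added: ATP as calcium-mobilizing challenge; repeats: one well per compound; control set: ATP-challenged DMSO wells low, unchallenged DMSO wells high; compound: single nominal dose of 5.6 µM per compound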
CHO-K1 Ca ag: counter-screen for M1 agonists: effect in parental CHO-K1 cells | Fluo-8 calcium fluorescence; scaled to maximal ATP response, vehicle zero | activation, % at 3 µM | 360,000 tested, 0.48% active; in the data active means activation above about 15%;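 further: untransfected CHO-K1 host cells lacking M1 receptor as counterscreen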
CHO-K1 Ca PAM: nonselective calcium activators in parental CHO-K1 cells, primary screen, counter-screen for M1 PAM project, cell-based, Fluo-8 calcium fluorescence, full deck, 1536-well. ATP EC20; 0% at ATP EC20, 100% at ATP max. activation, % at 3 µM. 360,000 tested, 0.02% active. AID 602247, 2012;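 active means activation above the run cutoff, the mean activation of all test compounds plus 3 SD, cut at about 40% in these data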;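 further: peak over basal fluorescence ratio in a 140 s read after ATP addition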
OX1R antag-1: OX1R (HCRTR1) antagonists, primary screen, fluorescence, CHO/OX1R cells, Fluo-8 calcium, orexin A. Fluo-8 calcium fluorescence. inhibition, % at 5 µM. AID 434989, 2010. 330,000 tested, 0.43% active;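 active means inhibition above its plate's threshold, mean inhibition of all tested compounds on the plate plus 3 SD, cut at about 37% in these data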;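 further: 0% = orexin A challenge wells and 100% = SB-334867-A antagonist wells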
Target sequence (O43613 whole entry, looked up): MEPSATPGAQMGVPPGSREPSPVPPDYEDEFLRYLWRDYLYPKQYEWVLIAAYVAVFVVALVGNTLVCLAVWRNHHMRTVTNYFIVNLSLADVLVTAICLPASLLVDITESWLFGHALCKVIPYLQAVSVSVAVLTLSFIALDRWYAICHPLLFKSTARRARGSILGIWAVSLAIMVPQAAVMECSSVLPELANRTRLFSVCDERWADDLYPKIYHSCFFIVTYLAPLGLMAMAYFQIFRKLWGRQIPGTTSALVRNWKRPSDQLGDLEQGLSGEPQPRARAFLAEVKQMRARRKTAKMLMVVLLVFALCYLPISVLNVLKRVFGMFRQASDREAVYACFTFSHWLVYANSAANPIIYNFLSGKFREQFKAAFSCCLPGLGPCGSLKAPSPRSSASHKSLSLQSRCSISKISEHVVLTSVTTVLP
OX1R antag-2: antagonists of human orexin 1 receptor (OX1R); Orexin/Hypocretin receptor type 1 (Homo sapiens), O43613; OX1R-expressing cells, FRET antagonist read-out; inhibition, % at 6.6 µM; 330,000 tested, 1.8% active; in the data active means inhibition mostly above about 38%, no sharp cut-off; inactive means mostly below about 40%;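 further: 0% = agonist challenge alone and 100% = reference antagonist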
* hit, by the source's call; . = not tested or not shown. An excerpt weighted towards active compounds, which were near 2.9% of everything screened.

SMILES	CHO-K1 Ca antag	CHO parental Ca	CHO-K1 Ca ag	CHO-K1 Ca PAM	OX1R antag-1	OX1R antag-2
CC(=O)c1c(COC(=O)c2ccco2)nc2ccccc2[n+]1[O-]	-13	-17	4	16	-24	40
Cc1ccc(C)c(-n2sc3ccc(F)cc3c2=O)c1	0	45*	10	-15	38	20
COc1ccc(C(=O)NCCS(=O)(=O)NCc2ccc3c(c2)OCO3)cc1	6	-15	0	-3	-6	-2
CCN(CC)CCCNc1nc(SC)nc2sc3c(c12)CCN(C)C3	.	-29	.	.	-29	-6
O=C(O)c1cccc2c1C(=O)c1ccc(N3CCCCC3)cc1S2(=O)=O	-8	3	3	20	-2	11
O=C(O)c1oc2ccccc2c1CSc1ccc(Cl)cc1	-13	1	0	3	-11	63*
NC(=O)c1ccc(Oc2ncc(C(F)(F)F)cc2Cl)cc1	-1	-6	16*	25	-15	1
Cc1occc1C(=O)N1CCCC(Nc2ccc(F)c(F)c2)C1 (stereo not drawn)	13	-13	16*	7	-10	24
CC(NC(=O)[C@H](NC(=O)[C@@H]1Cc2ccccc2CN1)c1ccccc1)c1ccccc1 (stereo partly drawn)	0	-16	2	15	-16	50*
Cc1onc(-c2ccccc2Cl)c1C(=O)NCC(=O)O	-7	-7	1	11	-10	8
O=C(O)c1ccccc1NC(=O)c1cc(-c2ccccc2)nc2ccccc12	8	-17	2	-20	-25	57*
CC(=O)NCc1ccc(-c2nc3ccccc3s2)cc1	-19	-21	1	10	-14	16
CCC1CCCCN1CCCNC(=O)C1CCC(CNS(=O)(=O)c2c(C)cc(C)cc2C)CC1 (stereo not drawn)	24*	-9	0	-18	-14	13
CCCOC(=O)c1ccc(NC(=O)c2cc(OC)c(OC)c(OC)c2Br)cc1	4	-18	3	18	-9	9
COc1ccc(-n2c(SCCNCCO)nc3sc4c(c3c2=O)CCCC4)cc1	-9	-7	0	-12	-13	11
O=C(CCc1nc(-c2ccccc2F)no1)Nc1ccc(Oc2ccccc2)cc1	24*	39*	8	-3	62*	55
O=C(Nc1cccc(Cl)c1)Nc1nnc(-c2ccncc2)s1	33*	6	11	-5	24	62
Cc1cccnc1NC(=O)CCc1c[nH]c2ccccc12	24*	-10	0	-33	-18	35
CCOC(=O)N1CCN(C(=O)c2ccc(OCC)c(OCC)c2)CC1	37*	-13	0	-9	-11	5
CC(C)C[C@H]1CN([C@@H](CC(C)C)CN2CCCC2CN2C(=S)NC[C@@H]2Cc2ccccc2)C(=S)N1CC1CCCCC1 (stereo partly drawn)	-17	.	1	20	.	.
Nc1nc(CN2CCN(c3ccccc3F)CC2)nc(Nc2ccccc2)n1	31*	-8	0	-3	-16	10
Cc1ccc(NC(=O)C2CCN(S(=O)(=O)c3ccc4c(c3)NC(=O)C(C)S4)CC2)cc1C (stereo not drawn)	19	51*	10	-18	10	12
CSc1nnc2c(n1)OC(c1ccccn1)N(C(C)=O)c1ccccc1-2 (stereo not drawn)	-5	-3	0	6	-10	19
CC(Oc1ccccc1)C(=O)N1CCc2ccccc2C1 (stereo not drawn)	-15	-19	1	10	-20	-8
COC(=O)[C@H](CC(C)C)NC(=O)N1CCC(C)CC1	-13	-12	0	7	-14	8
SMILES	CHO-K1 Ca antag	CHO parental Ca	CHO-K1 Ca ag	CHO-K1 Ca PAM	OX1R antag-1	OX1R antag-2
Cc1ccc(-c2ccc(CCC(=O)O)n2-c2ccc(C(=O)O)cc2)cc1	-8	.	0	-1	.	.
CN(CC(=O)N1CCc2ccccc21)S(=O)(=O)c1cccc2cccnc12	0	-1	3	10	-4	60*
CCCCCC(=O)NNC(=O)Nc1ccccc1	-10	5	1	17	2	27
COc1cc(C(C)=O)ccc1OCC(O)CN1CCN(c2cc(C)cc(C)c2)CC1 (stereo not drawn)	-3	-12	4	-4	-16	28
O=c1c2c([nH]n1-c1ccccc1)CCSC2	-15	-7	0	-4	-10	-6
CCS(=O)(=O)N1CCN(c2ccc([N+](=O)[O-])c(NCc3cccnc3)c2)CC1	0	10	1	-11	-35	21
CCOC(=O)N1CCN(C(=O)CS(=O)(=O)c2cn(Cc3ccc(F)cc3)c3ccccc23)CC1	-9	-9	2	16	17	62*
CCC(C)NC(=O)Nc1ccc(C)cc1C (stereo not drawn)	-11	-6	0	17	-5	3
CCCCCCN=C1CC(C)(C)CC(=O)/C1=C(/O)CCC	-8	-27	3	1	-31	9
NS(=O)(=O)c1ccc(NC2=CC(=O)C(=O)c3ccccc32)cc1	-11	4	1	19	8	60*
Cc1nnsc1C(=O)NNS(=O)(=O)c1ccccc1	-8	4	0	13	-12	12
CC(=O)NS(=O)(=O)c1ccc(Nc2ccc([N+](=O)[O-])c3nonc23)cc1	-23	3	2	25	-8	76*
COc1ccc(Cn2nc(C)cc2C)cc1OC	-17	99*	1	26	-9	17
O=C(Nc1ccc([N+](=O)[O-])cc1)c1cc(Cl)sc1Cl	-1	16	11	-7	0	19
O=C(Oc1ccc2c(c1)O/C(=C\c1ccncc1)C2=O)c1cccs1	7	-8	2	-12	-19	22
COc1ccc(/C=C2\CCCc3c2nc2ccccc2c3C(=O)O)cc1OC	.	3	.	.	7	63*
CCOC(=O)Cc1csc(NC(=O)Nc2ccc(Cl)cc2)n1	16	25	18*	-24	7	11
Cc1cc(C)nc(NS(=O)(=O)c2ccc(NCN3C(=O)c4ccccc4C3=O)cc2)n1	-11	.	0	1	.	.
C/C(=N\NC(=O)CCc1c[nH]c2ccccc12)c1ccc([N+](=O)[O-])cc1	-5	0	1	13	-9	59*
CCC(CC)c1nnc(NC(=O)C2CC(=O)N(C3CCCC3)C2)s1 (stereo not drawn)	-9	-3	0	21	-15	4

Screening data deposited in PubChem BioAssay by The Scripps Research Institute Molecular Screening Center.
